What is called MIC is the lowest concentration that inhibits growth of the organism. The term inhibition denotes the change of the read-out against control, counted positive when it falls.

The subject of assay [1] is Candida albicans. Put plainly: Antifungal activity against fluconazole resistant Candida albicans 167-2 by CLSI protocol based broth microdilution method. In kind it is functional. An outline of the steps: (§1)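 Broth microdilution per CLSI M27-A3 against clinical C. albicans isolates. Strains sub-cultured at least twice on Tryptone Soya Agar, 37 °C, 48 h. Compounds dissolved in DMSO at 2000 μg mL–1 stock. Fluconazole positive control, plus culture, media and vehicle controls. Run in duplicate; MIC in μg mL–1.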

In assay [2] the test system is Candida albicans. The assay is described as follows: Up regulation of ERG11 gene expression in fluconazole resistant Candida albicans A171 at 8 ug/ml after 2 hrs by qRT PCR analysis. In kind it is functional, organism-based. An outline of the steps:
(§2)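 Cells exposed 2 h to test agents at MIC. Total RNA isolated, cDNA synthesized, qPCR for ERG11 with ACT1 as endogenous control. Triplicate independent experiments, reported as mean ± standard deviation.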

Assay [3] has as its system Candida albicans. Put plainly: Antifungal activity against fluconazole resistant Candida albicans A171 by CLSI protocol based broth microdilution method. Type of assay: functional. In a few lines: as §1
(Dilution methods test growth across graded concentrations, often in twofold steps.)

For assay [4], the system named is Candida albicans. Put plainly: Antifungal activity against fluconazole susceptible Candida albicans 004gr by CLSI protocol based broth microdilution method. In kind it is functional. In a few lines:
(§3)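 Clinical isolates and control strain subcultured at least twice on TSA, 37 °C, 48 h. MICs by CLSI M27-A3 broth microdilution; compounds dissolved in DMSO to 2000 μg mL–1 stock. Fluconazole positive control, culture, media and DMSO vehicle controls in each run. Duplicate experiments; MIC in μg mL–1.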

In assay [5] the test system is Candida albicans. The assay is described as follows: Antifungal activity against fluconazole susceptible Candida albicans 0072gr by CLSI protocol based broth microdilution method. In kind it is functional. In a few lines:
as §3

For assay [6], the system named is Candida albicans. Put plainly: Antifungal activity against fluconazole susceptible Candida albicans 003gr by CLSI protocol based broth microdilution method. In kind it is functional. In a few lines:
as §3

Assay [7] deals with Candida albicans. Put plainly: Antifungal activity against fluconazole susceptible Candida albicans 002B1 by CLSI protocol based broth microdilution method. Type of assay: functional. An outline of the steps:
as §3

The subject of assay [8] is Candida albicans. The assay is described as follows: Inhibition of ergosterol biosynthesis in fluconazole resistant Candida albicans A171 at 8 ug/ml relative to control. In kind it is functional. In a few lines: (§4)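 Total sterols quantified by alcoholic KOH extraction in cells grown in 50 ml TSB with compounds at MIC and ½ MIC; untreated and 8 μg mL–1 fluconazole controls. Spectral scan; ergosterol content from A281.5 and A230 absorbances, dilution factor and pellet weight, correcting for 24(28) DHE.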

The test system of assay [9] is Candida albicans. The assay is described as follows: Down regulation of ERG11 gene expression in fluconazole susceptible Candida albicans ATCC 90028 at 8 ug/ml after 2 hrs by qRT PCR analysis. Type of assay: functional, organism-based. In a few lines:
as §2

The test system of assay [10] is Candida albicans. The assay is described as follows: Antifungal activity against fluconazole susceptible Candida albicans 0079gr by CLSI protocol based broth microdilution method. Type of assay: functional. An outline of the steps:
as §3

Assay [11] concerns Candida albicans. The assay is described as follows: Antifungal activity against fluconazole susceptible Candida albicans 004B1 by CLSI protocol based broth microdilution method. Type of assay: functional. An outline of the steps: as §3
In assay [12] the test system is Candida albicans. The assay is described as follows: Inhibition of ergosterol biosynthesis in fluconazole susceptible Candida albicans ATCC 90028 at 8 ug/ml relative to control. Type of assay: functional. An outline of the steps: as §4
Assay [13] relates to Candida albicans. Put plainly: Antifungal activity against fluconazole resistant Candida albicans 167-1 by CLSI protocol based broth microdilution method. In kind it is functional. In a few lines: as §1
In assay [14] the test system is Candida albicans. Put plainly: Antifungal activity against Candida albicans ATCC 90028 by CLSI protocol based broth microdilution method. In kind it is functional. In a few lines:
as §3

≈ marks a conversion by molar mass, not a printed value. Calls of active or inactive are those of the source. The rule behind the calls is not given here.

With `OC(Cn1cncn1)(Cn1cncn1)c1ccc(F)cc1F` [FLUCONAZOLE], the MIC with Candida albicans [1] was in the range of 125 to 500 µg/mL (≈ 408 to 1630 µM); with Candida albicans [3] it was 125 to 500 µg/mL (≈ 408 to 1630 µM); against Candida albicans [4], 2 to 8 µg/mL (≈ 6.53 to 26.1 µM); with Candida albicans [5], 2 to 8 µg/mL (≈ 6.53 to 26.1 µM); in the assay on Candida albicans [6], 2 to 8 µg/mL (≈ 6.53 to 26.1 µM); against Candida albicans [7], 2 to 8 µg/mL (≈ 6.53 to 26.1 µM). Further, the minimum inhibitory concentration (MIC) lay within 2 to 8 µg/mL (≈ 6.53 to 26.1 µM) in the assay with Candida albicans [10], 2 to 8 µg/mL (≈ 6.53 to 26.1 µM) in the assay on Candida albicans [11], 125 to 500 µg/mL (≈ 408 to 1630 µM) against Candida albicans [13] and 2 to 8 µg/mL (≈ 6.53 to 26.1 µM) with Candida albicans [14]. In addition, the result in the assay on Candida albicans [2] was inactive. For the same molecule, the inhibition at 8 µg/mL in the assay with Candida albicans [8] was found to be 11%; in the assay with Candida albicans [12], 100%. Further, in the assay with Candida albicans [9], the inhibition entry was “Active”.

These data come from ChEMBL document CHEMBL4257459, “Synergistic antifungal effect of cyclized chalcone derivatives and fluconazole against Candida albicans” (2017).
